Test results as given in ChEMBL document CHEMBL1240464, “Synthesis, structure and in vitro antibacterial activities of new hybrid disinfectants quaternary ammonium compounds: pyridinium and quinolinium stilbene benzenesulfonates” (2010).
Converted amounts (≈) assume the structure as drawn. The source made the active and inactive calls. The calls are words filed in the database; no cut-off is given here.

Columns and labels:
Staphylococcus aureus [1] = experiment: Antibacterial activity against methicillin-resistant Staphylococcus aureus ATCC 43300 after 8 to 12 hrs by colorimetric microdilution broth technique; type: functional
How it was run: (§1)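 Broth microdilution with a colorimetric read-out. Bacteria were suspended in RPMI1640 with 1% Alamar Blue. Compound was dissolved in DMSO as a 25 mg/ml stock and added to the first row, then serially halved to a 128-fold final dilution. Plates were incubated at 37 °C for 8–12 h. MIC was the lowest concentration preventing the blue-to-red indicator change. Each assay was run at least three times.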

Enterococcus faecalis [2] = experiment: Antibacterial activity against vancomycin-resistant Enterococcus faecalis ATCC 51299 after 8 to 12 hrs by colorimetric microdilution broth technique; type: functional; how it was run: as §1
Enterococcus faecalis [3] = experiment: Antibacterial activity against Enterococcus faecalis TISTR459 after 8 to 12 hrs by colorimetric microdilution broth technique; type: functional; how it was run: as §1
Bacillus subtilis = experiment: Antibacterial activity against Bacillus subtilis after 8 to 12 hrs by colorimetric microdilution broth technique; type: functional
How it was run: (§2)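 Broth microdilution in RPMI1640. Bacterial suspension in RPMI1640 is mixed with 1% Alamar Blue. Sample dissolved in DMSO at 25 mg/ml (stock) is added to the first row, then serially diluted two-fold down the plate to 128-fold. Plates are incubated at 37 °C for 8–12 h. MIC is the lowest concentration preventing the Alamar Blue change from blue to red. At least three repeats.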

Shigella sonnei [4] = experiment: Antibacterial activity against Shigella sonnei after 8 to 12 hrs by colorimetric microdilution broth technique; type: functional; how it was run: as §2
Salmonella typhi [5] = experiment: Antibacterial activity against Salmonella typhi after 8 to 12 hrs by colorimetric microdilution broth technique; type: functional, Salmonella enterica subsp. enterica serovar Typhi; conditions: Salmonella enterica; how it was run: as §1
Staphylococcus aureus [6] = experiment: Antibacterial activity against Staphylococcus aureus TISTR517 after 8 to 12 hrs by colorimetric microdilution broth technique; type: functional; how it was run: as §2
Pseudomonas aeruginosa [7] = experiment: Antibacterial activity against Pseudomonas aeruginosa after 8 to 12 hrs by colorimetric microdilution broth technique; type: functional; how it was run: as §2
Salmonella typhi [8] = experiment: Antibacterial activity against Salmonella typhi at up to 300 ug/ml after 8 to 12 hrs by colorimetric microdilution broth technique; type: functional, organism-based; conditions: Salmonella enterica subsp. enterica serovar Typhi; how it was run: as §1
Pseudomonas aeruginosa [9] = experiment: Antibacterial activity against Pseudomonas aeruginosa at up to 300 ug/ml after 8 to 12 hrs by colorimetric microdilution broth technique; type: functional, organism-based; how it was run: as §2
Staphylococcus aureus [10] = experiment: Antibacterial activity against Staphylococcus aureus TISTR517 at up to 300 ug/ml after 8 to 12 hrs by colorimetric microdilution broth technique; type: functional, organism-based; how it was run: as §2
Enterococcus faecalis [11] = experiment: Antibacterial activity against Enterococcus faecalis TISTR459 at up to 300 ug/ml after 8 to 12 hrs by colorimetric microdilution broth technique; type: functional, organism-based; how it was run: as §2
Shigella sonnei [12] = experiment: Antibacterial activity against Shigella sonnei at up to 300 ug/ml after 8 to 12 hrs by colorimetric microdilution broth technique; type: functional, organism-based; how it was run: as §2

SMILES | MIC (Staphylococcus aureus [1]) | MIC (Enterococcus faecalis [2]) | MIC (Enterococcus faecalis [3]) | MIC (Bacillus subtilis) | MIC (Shigella sonnei [4]) | MIC (Salmonella typhi [5]) | MIC (Staphylococcus aureus [6]) | MIC (Pseudomonas aeruginosa [7]) | MIC (Salmonella typhi [8]) | MIC (Pseudomonas aeruginosa [9]) | MIC (Staphylococcus aureus [10]) | MIC (Enterococcus faecalis [11]) | MIC (Shigella sonnei [12])
CCOc1ccc(/C=C/c2ccc3ccccc3[n+]2C)cc1.COc1ccc(S(=O)(=O)[O-])cc1 [listing 1 of 2 here] | 2.34 µg/mL | 18.8 µg/mL | 75 µg/mL | 18.8 µg/mL | 150 µg/mL | – | – | – | – | – | – | – | –
CN(C)c1ccc(/C=C/c2cccc[n+]2C)cc1.O=S(=O)([O-])c1ccc(Br)cc1 | 75 µg/mL | – | – | – | – | – | – | – | – | – | – | – | –
CCOc1ccc(/C=C/c2cccc[n+]2C)cc1.O=S(=O)([O-])c1ccc(Cl)cc1 | 75 µg/mL | – | – | – | – | – | – | – | – | – | – | – | –
CN(C)c1ccc(/C=C/c2ccc3ccccc3[n+]2C)cc1.[I-] | 9.37 µg/mL | 4.68 µg/mL | 18.8 µg/mL | 9.37 µg/mL | 4.68 µg/mL | 300 µg/mL | 18.8 µg/mL | 300 µg/mL | – | – | – | – | –
CCOc1ccc(/C=C/c2ccc3ccccc3[n+]2C)cc1.O=S(=O)([O-])c1ccc(Br)cc1 [listing 1 of 2 here] | 2.34 µg/mL | 18.8 µg/mL | 37.5 µg/mL | 18.8 µg/mL | 75 µg/mL | – | 300 µg/mL | – | – | – | – | – | –
CCOc1ccc(/C=C/c2cccc[n+]2C)cc1.[I-] | 37.5 µg/mL | – | – | – | 300 µg/mL | – | – | – | – | – | – | – | –
CN(C)c1ccc(C=Cc2cccc[n+]2C)cc1.[I-] | 37.5 µg/mL | 300 µg/mL | 300 µg/mL | 300 µg/mL | 300 µg/mL | 300 µg/mL | 300 µg/mL | 300 µg/mL | – | – | – | – | –
CCOc1ccc(/C=C/c2cccc[n+]2C)cc1.Cc1ccc(S(=O)(=O)[O-])cc1 | 37.5 µg/mL | 300 µg/mL | 150 µg/mL | 300 µg/mL | 150 µg/mL | 150 µg/mL | 150 µg/mL | 37.5 µg/mL | – | – | – | – | –
CN(C)c1ccc(/C=C/c2cccc[n+]2C)cc1.COc1ccc(S(=O)(=O)[O-])cc1 | 75 µg/mL | 150 µg/mL | 150 µg/mL | 150 µg/mL | 150 µg/mL | 150 µg/mL | 150 µg/mL | 150 µg/mL | – | – | – | – | –
CN(C)c1ccc(/C=C/c2cccc[n+]2C)cc1.O=S(=O)([O-])c1ccc(Cl)cc1 | 37.5 µg/mL | 150 µg/mL | – | 300 µg/mL | – | 300 µg/mL | – | 300 µg/mL | – | – | – | – | –
CN(C)c1ccc(/C=C/c2ccc3ccccc3[n+]2C)cc1.COc1ccc(S(=O)(=O)[O-])cc1 [listing 1 of 2 here] | – | – | – | – | – | – | – | – | inactive | inactive | inactive | – | –
CCOc1ccc(/C=C/c2ccc3ccccc3[n+]2C)cc1.COc1ccc(S(=O)(=O)[O-])cc1 [listing 2 of 2 here] | – | – | – | – | – | – | – | – | inactive | inactive | inactive | – | –
CCOc1ccc(/C=C/c2ccc3ccccc3[n+]2C)cc1.Nc1ccc(S(=O)(=O)[O-])cc1 [listing 1 of 2 here] | 4.68 µg/mL | 75 µg/mL | 37.5 µg/mL | 37.5 µg/mL | 75 µg/mL | 75 µg/mL | 37.5 µg/mL | – | – | – | – | – | –
CCOc1ccc(/C=C/c2cccc[n+]2C)cc1.COc1ccc(S(=O)(=O)[O-])cc1 | 150 µg/mL | – | – | – | – | – | – | – | – | – | – | – | –
CCOc1ccc(/C=C/c2ccc3ccccc3[n+]2C)cc1.O=S(=O)([O-])c1ccc(Cl)cc1 | 2.34 µg/mL | 150 µg/mL | 75 µg/mL | 75 µg/mL | 300 µg/mL | – | – | – | – | – | – | – | –
CN(C)c1ccc(/C=C/c2ccc3ccccc3[n+]2C)cc1.COc1ccc(S(=O)(=O)[O-])cc1 [listing 2 of 2 here] | 2.34 µg/mL | 150 µg/mL | 150 µg/mL | 75 µg/mL | 150 µg/mL | – | – | – | – | – | – | – | –

SMILES | MIC (Staphylococcus aureus [1]) | MIC (Enterococcus faecalis [2]) | MIC (Enterococcus faecalis [3]) | MIC (Bacillus subtilis) | MIC (Shigella sonnei [4]) | MIC (Salmonella typhi [5]) | MIC (Staphylococcus aureus [6]) | MIC (Pseudomonas aeruginosa [7]) | MIC (Salmonella typhi [8]) | MIC (Pseudomonas aeruginosa [9]) | MIC (Staphylococcus aureus [10]) | MIC (Enterococcus faecalis [11]) | MIC (Shigella sonnei [12])
CN(C)c1ccc(/C=C/c2cccc[n+]2C)cc1.Nc1ccc(S(=O)(=O)[O-])cc1 | 37.5 µg/mL | 300 µg/mL | – | – | – | – | – | – | – | – | – | – | –
CCOc1ccc(/C=C/c2ccc3ccccc3[n+]2C)cc1.Cc1ccc(S(=O)(=O)[O-])cc1 | 2.34 µg/mL | 37.5 µg/mL | 37.5 µg/mL | 9.37 µg/mL | 150 µg/mL | – | – | – | – | – | – | – | –
CN(C)c1ccc(/C=C/c2cccc[n+]2C)cc1 | – | – | – | – | – | – | – | – | – | – | inactive | inactive | inactive
CN(C)c1ccc(/C=C/c2ccc3ccccc3[n+]2C)cc1.O=S(=O)([O-])c1ccc(Cl)cc1 | 2.34 µg/mL | 2.34 µg/mL | 2.34 µg/mL | 2.34 µg/mL | 2.34 µg/mL | 300 µg/mL | 2.34 µg/mL | 300 µg/mL | – | – | – | – | –
CCOc1ccc(/C=C/c2ccc3ccccc3[n+]2C)cc1.[I-] | 2.34 µg/mL | 37.5 µg/mL | 75 µg/mL | 37.5 µg/mL | 150 µg/mL | – | – | – | – | – | – | – | –
CCOc1ccc(/C=C/c2cccc[n+]2C)cc1.O=S(=O)([O-])c1ccc(Br)cc1 | 18.8 µg/mL | – | – | – | 300 µg/mL | 300 µg/mL | – | – | – | – | – | – | –
CCOc1ccc(/C=C/c2ccc3ccccc3[n+]2C)cc1.O=S(=O)([O-])c1ccc(Br)cc1 [listing 2 of 2 here] | – | – | – | – | – | – | – | – | inactive | inactive | – | – | –
CN(C)c1ccc(/C=C/c2cccc[n+]2C)cc1.Cc1ccc(S(=O)(=O)[O-])cc1 | 37.5 µg/mL | 300 µg/mL | 300 µg/mL | 150 µg/mL | 300 µg/mL | 300 µg/mL | 300 µg/mL | 150 µg/mL | – | – | – | – | –
CCOc1ccc(/C=C/c2ccc3ccccc3[n+]2C)cc1.Nc1ccc(S(=O)(=O)[O-])cc1 [listing 2 of 2 here] | – | – | – | – | – | – | – | – | – | inactive | – | – | –
CN(C)c1ccc(/C=C/c2ccc3ccccc3[n+]2C)cc1.Cc1ccc(S(=O)(=O)[O-])cc1 | 2.34 µg/mL | 2.34 µg/mL | 2.34 µg/mL | 2.34 µg/mL | 2.34 µg/mL | 300 µg/mL | 2.34 µg/mL | 300 µg/mL | – | – | – | – | –
CN(C)c1ccc(/C=C/c2ccc3ccccc3[n+]2C)cc1.Nc1ccc(S(=O)(=O)[O-])cc1 | 2.34 µg/mL | 18.8 µg/mL | 75 µg/mL | 18.8 µg/mL | 75 µg/mL | 75 µg/mL | 75 µg/mL | 150 µg/mL | – | – | – | – | –
CCOc1ccc(/C=C/c2cccc[n+]2C)cc1.Nc1ccc(S(=O)(=O)[O-])cc1 | 75 µg/mL | – | – | – | – | – | – | – | – | – | – | – | –
CN(C)c1ccc(/C=C/c2ccc3ccccc3[n+]2C)cc1.O=S(=O)([O-])c1ccc(Br)cc1 | 2.34 µg/mL | 2.34 µg/mL | 2.34 µg/mL | 2.34 µg/mL | 2.34 µg/mL | 300 µg/mL | 2.34 µg/mL | 300 µg/mL | – | – | – | – | –
CCOc1ccc(/C=C/c2ccc3ccccc3[n+]2C)cc1 | – | – | – | – | – | – | – | – | inactive | inactive | inactive | – | –
CN[C@H](CC(C)C)C(=O)N[C@H]1C(=O)N[C@@H](CC(N)=O)C(=O)N[C@H]2C(=O)N[C@H]3C(=O)N[C@H](C(=O)N[C@H](C(=O)O)c4cc(O)cc(O)c4-c4cc3ccc4O)[C@H](O)c3ccc(c(Cl)c3)Oc3cc2cc(c3O[C@@H]2O[C@H](CO)[C@@H](O)[C@H](O)[C@H]2O[C@H]2C[C@](C)(N)[C@H](O)[C@H](C)O2)Oc2ccc(cc2Cl)[C@H]1O [VANCOMYCIN] | < 2.34 µg/mL | 2.34 µg/mL (≈ 1.61 µM) | 9.38 µg/mL (≈ 6.47 µM) | 2.34 µg/mL (≈ 1.61 µM) | 2.34 µg/mL (≈ 1.61 µM) | 2.34 µg/mL (≈ 1.61 µM) | 9.37 µg/mL (≈ 6.47 µM) | 2.34 µg/mL (≈ 1.61 µM) | – | – | – | – | –
